INS-1E GSIS act: GLuc luminescence reporter in INS-1E cells, primary screen for activators of glucose-dependent secretion of insulin; activation, % at 16.6 µM; 370,000 tested, 0.61% active; INS-1E GLuc reporter insulin secretion, 2-3 h;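 active = lowest replicate activation of at least 40%, so every replicate reaches that level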
PAX8 inh HTS: lowers PAX8-driven luciferase in RMG-I cells. RMG-I TPO-luciferase reporter, SteadyGlo, 24 h. inhibition, % at 12.6 µM. 360,000 tested, 1.2% active;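 active = mean replicate inhibition at least 60% with every replicate also reaching 60%; inconclusive = only one of the two criteria is met; inactive = mean below 60% and not all replicates reaching 60%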;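 note: luciferase light reporting Pax8 driven TPO promoter activity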
Cneo AK release: causes C. neoformans cell lysis; adenylate kinase release luminescence, 4 h; normalised: neutral wells 0, clomiphene wells 100; AID 651654; 360,000 tested, 0.2% active; lysis activity, % at 15 µM;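 active = mean lysis activity across replicates of at least 80%, whatever share of replicates individually reach that level; inactive = mean lysis activity below 80%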
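Material – log-phase Cryptococcus neoformans yeast cells · Input – 5 × 10^6 yeast cells/mL · Medium – fresh YPD growth medium · Doses – single compound concentration per well · Timing – static 4 h at 37 °C with compound, 1 h detection · Detection – adenylate kinase release luminescence · Read-out – signal increase indicating cell lysis · Control set – Clomiphene as positive lysis control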
dFosB act-1: enhances mouse delta FosB homodimer DNA binding | AID 493131 | purified delta FosB, TAMRA-CDK5 oligo fluorescence polarization; percent of positive-control signal above neutral wells | P13346 | activation, % at 25 µM | 340,000 tested, 0.99% active;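 active = mean activation above about 17%, with every replicate also reaching it, limit read from the data, passing the limit was not always enough; inconclusive = only one of the two conditions met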
CDK5 p35 inh: blocks human CDK5/p35 kinase activity | Recombinant CDK5/p35, ADP-Glo luminescence, 60 min | inhibition, % at 10 µM | 330,000 tested, 0.01% active | AID 488839;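 active = highest replicate inhibition of at least 50% and at least 75% of replicates reaching 50%; inconclusive = only one of the two criteria met; inactive = both criteria failed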
Target sequence (Q00535 whole entry, looked up): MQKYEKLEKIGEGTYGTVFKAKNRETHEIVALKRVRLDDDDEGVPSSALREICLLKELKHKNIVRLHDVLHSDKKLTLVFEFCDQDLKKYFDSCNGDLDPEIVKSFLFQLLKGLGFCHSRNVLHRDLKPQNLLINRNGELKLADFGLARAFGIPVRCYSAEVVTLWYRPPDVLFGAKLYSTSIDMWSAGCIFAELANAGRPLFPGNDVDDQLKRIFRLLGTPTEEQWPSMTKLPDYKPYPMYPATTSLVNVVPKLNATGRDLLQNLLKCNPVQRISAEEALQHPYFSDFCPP
Target sequence (Q15078 whole entry, looked up): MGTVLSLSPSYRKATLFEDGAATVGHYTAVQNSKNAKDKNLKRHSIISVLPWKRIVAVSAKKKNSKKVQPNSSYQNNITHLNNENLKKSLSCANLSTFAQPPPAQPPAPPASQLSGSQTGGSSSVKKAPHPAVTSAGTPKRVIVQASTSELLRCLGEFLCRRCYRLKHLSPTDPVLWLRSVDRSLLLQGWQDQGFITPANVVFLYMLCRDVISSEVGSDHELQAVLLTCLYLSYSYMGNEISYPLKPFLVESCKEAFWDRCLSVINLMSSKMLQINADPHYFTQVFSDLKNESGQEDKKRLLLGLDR
Env fusion inh: blocks HIV Env-driven cell-cell fusion; 360,000 tested, 1.1% active; HeLa-JRFL Env/CEM21 cell fusion, luciferase; inhibition, % at 12.3 µM;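 active = mean replicate inhibition score of at least 50 and every replicate individually at or above 50; inconclusive = only one of the two criteria met; inactive = mean below 50 and not all replicates reaching 50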
dFosB act-2: delta FosB (mouse) homodimer activation; 2,400 tested, under 10 active; shares compounds with dFosB act-1; activation, % at 24.9 µM; purified delta FosB, TAMRA-CDK5 oligo fluorescence polarization; normalised: neutral wells 0, positive control 100;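 active = highest replicate activation at or above 34% and every replicate reaching that threshold; inconclusive = meets only one of the two criteria; inactive = meets neither criterion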;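 note: higher polarization means more probe DNA bound by delta FosB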
Each line names hits and unclear results; the compound was inactive in the other large screens (follow-up assays come after a bar, where shown). In the library only some 2.9% were active in any assay of this set; here they are far more common.

COc1ccc(C(=O)NNC(=O)C(Cc2ccc(O)cc2)NC(=O)c2ccccc2NC(=O)c2ccc(OC)cc2)cc1 (stereo not given)	dFosB act-1 60 | dFosB act-2 inactive
COc1cc(C(=O)NCc2ccc(-c3nc4ccccc4s3)cc2)cc(OC)c1OC	none (no result: INS-1E GSIS act, Cneo AK release)
Cc1cccc2nc(-c3cccc(NC(=O)c4ccc(Cl)cc4)c3)cn12	dFosB act-1 21 (no result: INS-1E GSIS act) | dFosB act-2 inactive
CN1C(=O)c2cc(NC(=O)c3cccc(C(F)(F)F)c3)ccc2OC[C@@H]2O[C@H](CC(=O)NCCN3CCCC3)CC[C@H]21	none (no result: dFosB act-1, CDK5 p35 inh, Env fusion inh)
Cn1c(NCc2cc(Br)ccc2O)nc2ccccc21	none
NC(N)=NS(=O)(=O)c1ccc(NC(=S)NC(=O)/C=C/c2ccccc2)cc1	dFosB act-1 22.2 (no result: INS-1E GSIS act) | dFosB act-2 inactive
O=C(Nc1ccc(F)cc1)C1CCN(c2ncnc3c2nc2n3CCCCC2)CC1	dFosB act-1 48 | dFosB act-2 inactive
CCC(=O)Nc1cccc(NC(=O)c2ccc3c(c2)OCO3)c1	dFosB act-1 28 (no result: INS-1E GSIS act, PAX8 inh HTS) | dFosB act-2 inactive
C/C(=N/NC(=O)c1ccc2c(c1)OCO2)c1ccc(NC(=O)c2ccc(F)cc2)cc1	dFosB act-1 43 | dFosB act-2 inactive
CCN1C/C(=C/c2ccc(OC)c(O)c2)C(=O)/C(=C/c2ccc(OC)c(O)c2)C1	none (no result: Cneo AK release)
O=C(COC(=O)c1n[nH]c(=O)c2ccccc12)NC1CCCCC1	dFosB act-1 50 (no result: Env fusion inh) | dFosB act-2 inactive
COc1ccc(NC(=O)Nc2ccc3c(c2)CC(=O)N([C@@H](C)CO)C[C@H](C)[C@@H](CN(C)Cc2ccc(-c4ccccc4)cc2)O3)cc1	none (no result: dFosB act-1, CDK5 p35 inh)
CO[C@@H](CN(C)C(=O)C1CCOCC1)[C@H](C)CN([C@@H](C)CO)S(=O)(=O)c1ccccc1	none (no result: PAX8 inh HTS, dFosB act-1, CDK5 p35 inh, Env fusion inh)
CC(C)C1COS(=O)(=O)NC1CC(=O)SC(C)(C)C (stereo not given)	none
COc1ccccc1NC(=O)CSc1nc2n[nH]c(C)c2c(=N)n1-c1ccccc1Cl	dFosB act-1 53.1 (no result: PAX8 inh HTS, Cneo AK release, Env fusion inh) | dFosB act-2 inactive
O=C(NCC1CC1)[C@H]1[C@H](CO)[C@H]2Cn3c(cccc3=O)[C@H]2N1Cc1cncnc1	none (no result: PAX8 inh HTS, dFosB act-1, CDK5 p35 inh)
O=C(NCC(c1ccco1)N1CCCC1)c1ccc(Cl)c(S(=O)(=O)N2CCc3ccccc32)c1 (stereo not given)	dFosB act-1 23 | dFosB act-2 inactive
COc1ccccc1S(=O)(=O)N(C)C[C@H]1Oc2cc(/C=C/c3ccccc3)ccc2S(=O)(=O)N([C@@H](C)CO)C[C@@H]1C	none (no result: PAX8 inh HTS, dFosB act-1, CDK5 p35 inh)
CCOC(=O)C1CCN(C(=O)c2ccc3c(=O)n4nc(Nc5cc(C)ccc5C)sc4nc3c2)CC1	none
CC(C)NC(=O)Nc1ccc2c(c1)C(=O)N([C@H](C)CO)C[C@@H](C)[C@H](CN(C)CC1CCCCC1)O2	none (no result: dFosB act-1, CDK5 p35 inh)
C[C@H](CO)N1C[C@H](C)[C@H](CN(C)C(=O)CN(C)C)Oc2ncc(-c3ccccc3F)cc2C1=O	none (no result: PAX8 inh HTS, dFosB act-1, CDK5 p35 inh)
CCN(C[C@H]1N[C@@H](CO)[C@H]1c1ccccc1)C(=O)c1ccccc1	none (no result: dFosB act-1, CDK5 p35 inh, Env fusion inh)
CN(C)CC(=O)Nc1ccc2c(c1)[C@@H]1C[C@@H](CC(=O)NCc3cccc(F)c3)O[C@@H](CO)[C@@H]1O2	none (no result: dFosB act-1, CDK5 p35 inh)
CC(=O)N1CCN(c2cc(N3CCCC3)c(F)cc2[N+](=O)[O-])CC1	none
COc1ccc(/C=N/NC(=O)c2cc(-c3ccccc3)nc3ccccc23)c(OC)c1	dFosB act-1 23 (no result: Cneo AK release) | dFosB act-2 inactive
O=C(Nc1cccnc1)c1cc(-c2cccc(Cl)c2)on1	dFosB act-1 57 | dFosB act-2 inactive
CC(C)[C@@H]1C(=O)N[C@H](c2cccc(Cl)c2)CC=CC[C@@H](C)Oc2ccccc2C(=O)N1C (mixture of isomers)	none (no result: PAX8 inh HTS, Cneo AK release, dFosB act-1, CDK5 p35 inh, Env fusion inh)
COc1ccc(NC(=O)COC(=O)c2ccc(-n3cnnn3)cc2)cc1Cl	dFosB act-1 35 (no result: Cneo AK release) | dFosB act-2 inactive
O=C(NC(C(=O)N/N=C/c1ccncc1)c1n[nH]c(=O)c2ccccc12)c1ccccc1 (stereo not given)	none (no result: Cneo AK release)
O=C(CN1C(=O)S/C(=C\c2ccccn2)C1=O)Nc1ccccc1	dFosB act-1 60.5 | dFosB act-2 inactive
Fc1ccc(NC(=S)N/N=C/c2cccc(Br)c2)c(F)c1	dFosB act-1 36.4 (no result: PAX8 inh HTS) | dFosB act-2 inactive
COc1ccc(S(=O)(=O)Nc2ccc3c(c2)CC(=O)N([C@@H](C)CO)C[C@@H](C)[C@H](CN(C)S(=O)(=O)c2ccc(F)cc2)O3)cc1	none (no result: dFosB act-1, CDK5 p35 inh)
CC=Cc1ccc2n(c1=O)C[C@H]1[C@H](CO)[C@@H](C(=O)N(C)C)[C@@H]2N1CC1CC1 (mixture of isomers)	none (no result: dFosB act-1, CDK5 p35 inh, Env fusion inh)
Cn1c(=O)c2ncn(CC(=O)Nc3nc(-c4ccc(Cl)cc4)cs3)c2n(C)c1=O	dFosB act-1 24.4 (no result: Cneo AK release) | dFosB act-2 inactive
COc1ccc(Cl)cc1C(=O)Nc1ccc(NC(C)=O)cc1	none (no result: Cneo AK release)
CCOC(=O)/C(=C/C=C1\Sc2cc(C)c(C)cc2N1CC)C(C)=O	none (no result: Cneo AK release)
O=C(CSc1nc(-c2cccs2)nc2ccccc12)NC1CCS(=O)(=O)C1 (stereo not given)	dFosB act-1 34 (no result: Env fusion inh) | dFosB act-2 inactive
COC(=O)c1ccccc1NC(=O)CSc1nnnn1-c1ccc(C)cc1C	dFosB act-1 31 (no result: INS-1E GSIS act, PAX8 inh HTS) | dFosB act-2 inactive
COc1ccc(/C=N/NC(=O)c2ccccc2NC(=O)c2ccco2)c(OC)c1	dFosB act-1 84 (no result: Cneo AK release) | dFosB act-2 inactive
CC(=O)Nc1ccc(S(=O)(=O)NCC(=O)OCC(=O)NCCc2ccccc2)cc1	none (no result: dFosB act-1, CDK5 p35 inh)
CC(=O)c1cccc(NC(=O)c2cc(-c3ccc(F)cc3)on2)c1	dFosB act-1 25 (no result: PAX8 inh HTS, Env fusion inh) | dFosB act-2 inactive
Cc1cccc(CC2S/C(=N/N=C/c3ccco3)NC2=O)c1 (stereo not given)	dFosB act-1 25 | dFosB act-2 inactive
C[C@H]1CN([C@@H](C)CO)C(=O)Cc2cc(NS(=O)(=O)c3ccc(Cl)cc3)ccc2O[C@H]1CN(C)Cc1ccc(C(F)(F)F)cc1	none (no result: dFosB act-1, CDK5 p35 inh)
CO[C@@H]1CC[C@H]2CCN(C)C(=O)C[C@@H](c3ccccc3)CN(C)C(=O)c3cccc(C#N)c3OC[C@@H]1O2	none (no result: dFosB act-1, CDK5 p35 inh)
CC(C)C[C@H](NC(=O)[C@@H]1Cc2ccccc2CN1)C(=O)Nc1ccc(C(C)C)cc1	dFosB act-1 23 | dFosB act-2 inactive
CN(C)CCN(C(=O)c1ccc(C(=O)c2ccccc2)cc1)c1nc2cc3c(cc2s1)OCCO3	dFosB act-1 24.1 (no result: PAX8 inh HTS) | dFosB act-2 inactive
COc1ccc(NC(=O)Cn2nnc(C(=O)Nc3ccc(F)c(Cl)c3)c2N)cc1	dFosB act-1 32 | dFosB act-2 inactive
COCC(=O)Nc1ccc2c(c1)C(=O)N(C)[C@H]1CC[C@H](CC(=O)NCCc3ccccc3)O[C@@H]1CO2	none (no result: dFosB act-1, CDK5 p35 inh)
CC(C)(C)C1CCc2c(sc(NC(=O)c3ccncc3)c2C(N)=O)C1 (stereo not given)	dFosB act-1 34 (no result: INS-1E GSIS act, Env fusion inh) | dFosB act-2 inactive
C[C@H]1CCn2cc(nn2)COCCNC1=O	none (no result: PAX8 inh HTS, Cneo AK release, dFosB act-1, CDK5 p35 inh, Env fusion inh)

Screening data from PubChem BioAssay.
